# Experimental data as given in ChEMBL document CHEMBL2417450, “Antitumor properties of substituted (αE)-α-(1H-indol-3-ylmethylene)benzeneacetic acids or amides” (Bioorg Med Chem, 2013).
# Active and inactive are the calls of the source. The calls are words filed in the database; no cut-off is given here.
# Legend:
# [1] = Cytotoxicity against human fibroblasts assessed as cell viability after 72 hrs by MTT assay relative to control; format: cell-based, Fibroblast; design: concentration or dose not given beside the values; details: read-out: Activity
# M14 = experiment: Cytotoxicity against human M14 cells assessed as cell viability after 72 hrs by MTT assay; format: functional, cell-based; details: M14, 72 h
# Summary of the method: (§1)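 Cells were grown at 37 °C in humidified 5% CO2/95% air. DU145 and A549 were kept in DMEM with 10% FCS, glutamine and nonessential amino acids. LNCaP, KB and M14 were kept in RPMI with 10% FCS, and Caco2 in MEM with 10% FCS. For the MTT assay, 1 × 10^4 cells were seeded per well and preincubated 24 h, then treated 72 h (DMSO ≤0.1%). MTT (0.5% in PBS) was added 4 h before the end, formazan was dissolved in DMSO, and OD was read at 550 nm. Triplicates were run.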
# Caco-2 = experiment: Cytotoxicity against human Caco2 cells assessed as cell viability after 72 hrs by MTT assay; format: functional, cell-based; details: Caco-2, 72 h; summary of the method: as §1
# KB = experiment: Cytotoxicity against human KB cells assessed as cell viability after 72 hrs by MTT assay; format: functional, cell-based; summary of the method: as §1
# DU-145 [2] = experiment: Cytotoxicity against human DU145 cells assessed as cell viability after 72 hrs by MTT assay; format: functional, cell-based; details: DU-145, 72 h; summary of the method: as §1
# A549 = experiment: Cytotoxicity against human A549 cells assessed as cell viability after 72 hrs by MTT assay; format: functional, cell-based; details: A549, 72 h; summary of the method: as §1
# LNCaP = experiment: Cytotoxicity against human LNCAP cells assessed as cell viability after 72 hrs by MTT assay; format: functional, cell-based; summary of the method: as §1
# [3] = target: T1, AKT/p21CIP1 (Homo sapiens) (UniProt P38936+P31749); experiment: Inhibition of AKT/p21CIP1 in human DU145 cells assessed as decrease in ratio of phosphorylated retinoblastoma level to unphosphorylated retinoblastoma level at 0.1 uM after 72 hrs by Western blotting analysis; format: cell-based; details: DU-145, 1 uM, in the assay text read “1 uM” for “0.1 uM”
# Summary of the method: (§2)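 DU145 cells were treated 72 h and lysed in 2% SDS buffer. Equal protein was resolved by SDS-PAGE and probed for phospho-Rb Ser249/Thr252, total Rb (1:200 each) and α-tubulin. Bands were visualized on autoradiography film and read densitometrically relative to α-tubulin. The p-Rb/Rb ratio was compared with control. Results are mean SEM of three experiments, with Student's t test.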
# DU-145 [4] = experiment: Increase in p21 protein expression in human DU145 cells at 0.1 uM after 72 hrs by Western blotting analysis; format: functional, cell-based; details: 1 uM, in the assay text read “1 uM” for “0.1 uM”
# Summary of the method: (§3)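 DU145 cells were treated 72 h, rinsed in PBS and lysed in 2% SDS buffer (50 mM Tris-HCl pH 6.8, protease inhibitors, 2 mM orthovanadate, 1 mM NaF, 1 mM pyrophosphate). Protein was quantified by BCA, and equal protein was run on 10% SDS-PAGE and blotted to nitrocellulose. Blots were blocked in 5% milk TBS-Tween 0.1%, detected by ECL and normalized to β-actin. Results are mean SEM of three experiments, with Student's t test versus control.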
# DU-145 [5] = experiment: Decrease in total GSK3beta protein level in human DU145 cells at 0.1 uM after 72 hrs by Western blotting analysis; format: functional, cell-based; details: 1 uM, in the assay text read “1 uM” for “0.1 uM”; summary of the method: as §3
# DU-145 [6] = experiment: Effect on total ERK1/2 protein level in human DU145 cells at 0.1 uM after 72 hrs by Western blotting analysis; format: functional, cell-based; summary of the method: as §3
# [7] = target: Glycogen synthase kinase-3 beta (Homo sapiens) (UniProt P49841); experiment: Inhibition of GSK3beta phosphorylation at Ser9 in human DU145 cells at 0.1 uM after 72 hrs by Western blotting analysis; format: cell-based; details: DU-145; summary of the method: as §3
# DU-145 [8] = experiment: Effect on total AKT protein level in human DU145 cells at 0.1 uM after 72 hrs by Western blotting analysis; format: functional, cell-based; summary of the method: as §3
# [9] = target: T2, Mitogen-activated protein kinase; ERK1/ERK2 (Homo sapiens) (UniProt P27361+P28482); experiment: Inhibition of ERK1/2 phosphorylation at Thr202/Tyr204 in human DU145 cells at 0.1 uM after 72 hrs by Western blotting analysis relative to control; format: cell-based; details: DU-145; summary of the method: as §3
# [10] = target: RAC-alpha serine/threonine-protein kinase (Homo sapiens) (UniProt P31749); experiment: Inhibition of AKT phosphorylation at Ser473 in human DU145 cells at 0.1 uM after 72 hrs by Western blotting analysis relative to control; format: cell-based; details: DU-145; summary of the method: as §3
# [11] = target: T1, AKT/p21CIP1 (Homo sapiens); experiment: Inhibition of AKT/p21CIP1 in human DU145 cells assessed as decrease in ratio of phosphorylated retinoblastoma level to unphosphorylated retinoblastoma level at 1 uM after 72 hrs by Western blotting analysis; format: cell-based; details: DU-145; summary of the method: as §2
# DU-145 [12] = experiment: Increase in p21 protein expression in human DU145 cells at 1 uM after 72 hrs by Western blotting analysis; format: functional, cell-based; summary of the method: as §3
# DU-145 [13] = experiment: Decrease in total GSK3beta protein level in human DU145 cells at 1 uM after 72 hrs by Western blotting analysis; format: functional, cell-based; summary of the method: as §3
# [14] = target: Glycogen synthase kinase-3 beta (Homo sapiens) (UniProt P49841); experiment: Inhibition of GSK3beta phosphorylation at Ser9 in human DU145 cells at 1 uM after 72 hrs by Western blotting analysis; format: cell-based; details: DU-145; summary of the method: as §3
# DU-145 [15] = experiment: Effect on total AKT protein level in human DU145 cells at 1 uM after 72 hrs by Western blotting analysis; format: functional, cell-based; summary of the method: as §3
# DU-145 [16] = experiment: Effect on total ERK1/2 protein level in human DU145 cells at 1 uM after 72 hrs by Western blotting analysis; format: functional, cell-based; summary of the method: as §3
# [17] = target: T2, Mitogen-activated protein kinase; ERK1/ERK2 (Homo sapiens); experiment: Inhibition of ERK1/2 phosphorylation at Thr202/Tyr204 in human DU145 cells at 1 uM after 72 hrs by Western blotting analysis relative to control; format: cell-based; details: DU-145; summary of the method: as §3
# [18] = target: RAC-alpha serine/threonine-protein kinase (Homo sapiens) (UniProt P31749); experiment: Inhibition of AKT phosphorylation at Ser473 in human DU145 cells at 1 uM after 72 hrs by Western blotting analysis relative to control; format: cell-based; details: DU-145; summary of the method: as §3
# T2 sequence (P27361 whole entry, looked up): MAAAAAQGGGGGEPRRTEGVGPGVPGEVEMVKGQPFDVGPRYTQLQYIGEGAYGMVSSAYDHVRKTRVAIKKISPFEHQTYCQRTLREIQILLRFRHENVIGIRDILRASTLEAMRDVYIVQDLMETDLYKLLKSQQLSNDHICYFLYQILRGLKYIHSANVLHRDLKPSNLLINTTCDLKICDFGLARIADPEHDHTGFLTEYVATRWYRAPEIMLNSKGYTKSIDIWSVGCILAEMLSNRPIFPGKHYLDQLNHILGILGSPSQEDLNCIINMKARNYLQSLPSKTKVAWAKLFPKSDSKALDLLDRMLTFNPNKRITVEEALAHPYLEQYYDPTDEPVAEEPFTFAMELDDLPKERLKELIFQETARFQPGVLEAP
# T2 sequence (P28482 whole entry, looked up): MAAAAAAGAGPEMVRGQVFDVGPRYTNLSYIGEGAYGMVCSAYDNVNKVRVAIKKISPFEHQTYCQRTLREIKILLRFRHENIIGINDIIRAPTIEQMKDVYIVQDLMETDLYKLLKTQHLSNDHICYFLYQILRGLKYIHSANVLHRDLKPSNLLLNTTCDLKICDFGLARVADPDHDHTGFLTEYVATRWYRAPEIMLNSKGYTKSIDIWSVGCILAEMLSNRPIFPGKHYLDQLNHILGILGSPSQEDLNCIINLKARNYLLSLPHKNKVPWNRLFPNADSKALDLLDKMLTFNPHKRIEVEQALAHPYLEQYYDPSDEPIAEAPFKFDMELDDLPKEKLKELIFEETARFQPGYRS
# Chain of RAC-alpha serine/threonine-protein kinase (Homo sapiens) (P31749 whole entry): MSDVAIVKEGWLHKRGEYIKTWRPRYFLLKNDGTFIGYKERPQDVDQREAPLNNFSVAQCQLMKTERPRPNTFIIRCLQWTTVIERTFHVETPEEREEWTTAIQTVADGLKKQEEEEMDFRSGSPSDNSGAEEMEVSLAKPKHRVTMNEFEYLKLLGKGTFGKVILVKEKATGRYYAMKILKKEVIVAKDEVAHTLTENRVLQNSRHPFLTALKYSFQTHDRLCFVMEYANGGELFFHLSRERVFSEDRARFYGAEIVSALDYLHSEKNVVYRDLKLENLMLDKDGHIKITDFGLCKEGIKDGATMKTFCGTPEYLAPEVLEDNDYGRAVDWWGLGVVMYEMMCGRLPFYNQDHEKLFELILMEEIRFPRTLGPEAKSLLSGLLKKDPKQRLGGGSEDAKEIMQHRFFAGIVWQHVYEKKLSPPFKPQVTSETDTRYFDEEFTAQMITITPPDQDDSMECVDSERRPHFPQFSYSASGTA
# Chain of Glycogen synthase kinase-3 beta (Homo sapiens) (P49841 whole entry, looked up): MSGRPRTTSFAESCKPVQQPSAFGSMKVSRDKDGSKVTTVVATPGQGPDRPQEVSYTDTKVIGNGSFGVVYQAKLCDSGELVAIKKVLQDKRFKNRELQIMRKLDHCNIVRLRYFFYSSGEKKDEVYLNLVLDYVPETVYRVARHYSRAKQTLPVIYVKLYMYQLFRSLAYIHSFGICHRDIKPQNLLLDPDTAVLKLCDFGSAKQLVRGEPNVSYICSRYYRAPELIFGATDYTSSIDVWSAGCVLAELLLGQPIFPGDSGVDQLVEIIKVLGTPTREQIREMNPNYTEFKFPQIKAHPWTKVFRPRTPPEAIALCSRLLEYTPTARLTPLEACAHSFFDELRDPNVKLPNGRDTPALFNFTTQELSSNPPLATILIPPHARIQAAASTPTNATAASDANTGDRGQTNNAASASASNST
SMILES,viability at 72 h [1] [%],IC50 (M14) [µM],IC50 (Caco-2) [µM],IC50 (KB) [µM],IC50 (DU-145 [2]) [µM],IC50 (A549) [µM],IC50 (LNCaP) [µM],other results
COc1ccc(/C(=C\c2c[nH]c3ccccc23)C(N)=O)cc1,85,53,> 100,86.2,40,,,
COc1cc(/C(=C\c2cn(C(C)=O)c3ccc(OCc4ccccc4)cc23)C(=O)O)cc(OC)c1OC,85,57.1,,> 100,0.95,89.1,59.6,
CC(=O)n1cc(/C=C(/C(=O)O)c2ccc(OCc3ccccc3)cc2)c2cc(OCc3ccccc3)ccc21,85,58.2,,43,1.41,44.1,77.7,
COc1ccc(/C(=C\c2c[nH]c3ccc(OCc4ccccc4)cc23)C(N)=O)cc1,85,> 100,> 100,> 100,39.8,,,
COc1ccc(OC)c(/C(=C\c2cn(C(C)=O)c3ccc(OCc4ccccc4)cc23)C(=O)O)c1,85,87.1,,> 100,0.83,54.5,44.1,
COc1ccc(/C(=C\c2c[nH]c3ccc(OCc4ccccc4)cc23)C(=O)O)cc1,85,58.4,> 100,38.5,38.1,,,
NC(=O)/C(=C/c1c[nH]c2ccccc12)c1ccccc1,85,45.4,> 100,> 100,33.3,,,
COc1ccc(Cn2cc(/C=C(/C(=O)O)c3ccccc3)c3cc(OCc4ccccc4)ccc32)cc1,85,64.5,,97,0.86,1,38.2,
COc1cccc(/C(=C\c2cn(C(C)=O)c3ccc(OCc4ccccc4)cc23)C(=O)O)c1,85,> 100,,> 100,1.08,45.2,65.1,
COc1cc(OC)cc(/C(=C\c2cn(C(C)=O)c3ccc(OCc4ccccc4)cc23)C(=O)O)c1,85,94,,30.4,0.88,26,26.1,
COc1ccc(/C(=C\c2cn(C(C)=O)c3ccc(OCc4ccccc4)cc23)C(=O)O)cc1,85,> 100,,> 100,0.91,> 100,85,inhibition [3]: Active; Activity (DU-145 [4]): Active; Activity (DU-145 [5]): Active; Activity (DU-145 [6]): inactive; inhibition [7]: inactive; Activity (DU-145 [8]): inactive; inhibition [9]: Active; inhibition [10]: Active; inhibition [11]: Active; Activity (DU-145 [12]): Active; Activity (DU-145 [13]): Active; inhibition [14]: inactive; Activity (DU-145 [15]): inactive; Activity (DU-145 [16]): inactive; inhibition [17]: 40%; inhibition [18]: 20%
NC(=O)/C(=C/c1c[nH]c2ccc(OCc3ccccc3)cc12)c1ccccc1,85,> 100,> 100,40.3,30.9,,,
CC(=O)n1cc(/C=C(/C(=O)O)c2ccc(Cl)cc2)c2cc(OCc3ccccc3)ccc21,85,> 100,,> 100,1.13,52.3,> 100,
O=C(O)/C(=C/c1c[nH]c2ccc(OCc3ccccc3)cc12)c1ccccc1,85,95.2,41.6,55.5,34.7,,,
O=C(O)/C(=C/c1c[nH]c2ccccc12)c1ccccc1,85,> 100,> 100,> 100,> 100,,,
CC(=O)n1cc(/C=C(/C(=O)O)c2ccccc2)c2cc(OCc3ccccc3)ccc21,85,> 100,,55.5,26.7,57.5,> 100,
COc1ccccc1/C(=C\c1cn(C(C)=O)c2ccc(OCc3ccccc3)cc12)C(=O)O,85,> 100,,> 100,1.01,57.2,48.5,
COc1ccc(/C(=C\c2c[nH]c3ccccc23)C(=O)O)cc1,85,> 100,> 100,> 100,> 100,,,
CC(=O)n1cc(/C=C(/C(=O)O)c2ccc3c(c2)OCO3)c2cc(OCc3ccccc3)ccc21,85,> 100,,> 100,1.15,53.6,99.1,
COc1ccc(/C(=C\c2cn(C(C)=O)c3ccc(OCc4ccccc4)cc23)C(=O)O)cc1OC,85,65.5,,96.7,1.05,54.8,> 100,
